# Measurements: ChEMBL document CHEMBL4602728, “6-Amino[1,2,5]oxadiazolo[3,4-b]pyrazin-5-ol Derivatives as Efficacious Mitochondrial Uncouplers in STAM Mouse Model of Nonalcoholic Steatohepatitis” (J Med Chem, 2020)
# The source made the active and inactive calls.
# Assays:
# [1] = Toxicity in C57BL/6 mouse model of streptozotocin-induced nonalcoholic steatohepatitis assessed as effect on plasma triglyceride level at 25 mg/kg/day, po formulated into HFD administered for 21 days measured post last dose by GPO reagent based colorimetric method; assay type: organism-based; details: in vivo, 504 h
# How it was run: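 Plasma triglyceride was measured in day-21 nonfasting plasma from STAM male mice given 25 mg kg−1 d−1 in high-fat diet. Samples were incubated with GPO reagent at 37 °C for 5–20 min until absorbance at 500 nm stabilized. Values were interpolated from a glycerol standard curve. n = 8; Kruskal–Wallis test.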
# [2] = target: Voltage-gated inwardly rectifying potassium channel KCNH2 (Homo sapiens, UniProt Q12809); experiment: Inhibition of human ERG by Qpatch method
# [3] = Toxicity in C57BL/6 mouse assessed as increase in body temperature at 5 to 50 mg/kg, po measured upto 4 hrs by rectal probe thermometry; assay type: organism-based; details: in vivo
# How it was run: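 Male C57BL/6 mice received a single oral gavage of vehicle or compound at 5, 20 or 50 mg/kg. The vehicle was methylcellulose, Tween 80 and DMSO. Core body temperature was taken with a rectal probe thermometer at set time points. n = 3; two-way repeated measures ANOVA.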
# Mus musculus [4] = experiment: Anti-hepatosteatosis activity in C57BL/6 mouse model of streptozotocin-induced nonalcoholic steatohepatitis assessed as reduction in liver triglyceride level at 25 mg/kg/day, po administered for 21 days formulated into HFD measured post-last dose by triglyceride E test based assay; assay type: functional, organism-based
# How it was run: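 STAM male mice received 25 mg kg−1 d−1 in high-fat diet for 21 days and were killed at 9 weeks of age. The right liver lobe was snap-frozen. Total lipids were extracted by Folch's method, with homogenization in chloroform–methanol (2:1, v/v) and overnight incubation at room temperature. n = 8 per group; one-way ANOVA.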
# [5] = Toxicity in C57BL/6 mouse model of streptozotocin-induced nonalcoholic steatohepatitis assessed as change in plasma AST level at 25 mg/kg/day, po formulated into HFD administered for 21 days measured post last dose; assay type: organism-based; details: in vivo, 504 h
# How it was run: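 Plasma was taken at day 21 from STAM mice fed drug in high-fat diet at 25 mg kg−1 d−1. AST activity was read with Infinity AST reagent at 37 °C, measuring absorbance at 340 nm every minute for 20 min. U/L was calculated from ΔA/min times a factor based on the NADH molar absorption coefficient, sample volume and path length. n = 8; one-way ANOVA.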
# [6] = Toxicity in C57BL/6 mouse model of streptozotocin-induced nonalcoholic steatohepatitis assessed as effect on food consumption per cage at 25 mg/kg/day, po formulated into HFD administered for 21 days measured during compound dosing (reference value: 318 +/- 13 g); assay type: organism-based; details: in vivo, 504 h
# Mus musculus [7] = experiment: Anti-hepatosteatosis activity in C57BL/6 mouse model of streptozotocin-induced nonalcoholic steatohepatitis assessed as reduction in inflammation score at 25 mg/kg/day, po administered for 21 days formulated into HFD measured post-last dose by […] based histopathological analysis; assay type: functional, organism-based
# How it was run: (§1)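 Liver tissue came from STAM male mice fed drug-containing high-fat diet at 25 mg kg−1 d−1 for 21 days from 6 weeks of age. Pieces of the left lateral lobe were Bouin-fixed and paraffin-embedded, then H&E-stained. A pathologist scored steatosis, inflammation and ballooning using the Kleiner NAFLD activity score criteria. n = 8 per group; Kruskal–Wallis test.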
# [8] = Toxicity in C57BL/6 mouse model of streptozotocin-induced nonalcoholic steatohepatitis assessed as effect on plasma cholesterol level at 25 mg/kg/day, po formulated into HFD administered for 21 days measured post last dose by […] reagent based colorimetric method; assay type: organism-based; details: in vivo, 504 h
# How it was run: (§2)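 Cholesterol was measured in day-21 nonfasting plasma of STAM male mice on 25 mg kg−1 d−1 drug in high-fat diet. The colorimetric assay used Infinity cholesterol reagent at 37 °C for 5–20 min, reading absorbance at 500 nm minus 660 nm background. Values were interpolated from a cholesterol standard curve. n = 8; Kruskal–Wallis test.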
# [9] = Drug distribution in C57BL/6 mouse liver at 10 mg/kg, po administered via gavage measured after 1 hr by LC/MS-MS analysis; assay type: ADME, organism-based; details: read-out: Drug uptake
# How it was run: (§3)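 Male C57BL/6 mice received a single 10 mg/kg oral gavage and were euthanized by cervical dislocation at 1 h. Tissues were rinsed in PBS, snap-frozen, pulverized in liquid nitrogen and homogenized, then spun at 10 000g for 10 min. Supernatants were extracted with acetonitrile:methanol (9:1) and quantified by LC–MS/MS against spiked standards. n = 3.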
# Mus musculus [10] = experiment: Anti-hepatosteatosis activity in C57BL/6 mouse model of streptozotocin-induced nonalcoholic steatohepatitis assessed as reduction in ALT level at 25 mg/kg/day, po administered for 21 days formulated into HFD measured post-last dose; assay type: functional, organism-based
# How it was run: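 STAM male mice were dosed with compound premixed into high-fat diet (57 kcal % fat) from 6 weeks of age for 21 days, at 25 mg kg−1 d−1. They were sacrificed at 9 weeks of age by cardiac puncture under isoflurane. Nonfasting heparinized blood was spun at 1000g for 15 min at 4 °C, and plasma ALT was read on a dry-chemistry analyzer. n = 8 male mice per group; mean ± SEM.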
# Mus musculus [11] = experiment: (§4) Anti-hepatosteatosis activity in C57BL/6 mouse model of streptozotocin-induced nonalcoholic steatohepatitis assessed as fibrosis score at 25 mg/kg/day, po administered for 21 days formulated into HFD measured post-last dose by Picro-Sirius red staining based histopathological analysis (reference value: 0.91 +/- 0.09 %); assay type: functional
# [12] = Induction of mitochondrial uncoupling in rat L6 cells assessed as increase in oxygen consumption rate incubated for 90 mins by Seahorse XF analyzer based assay; assay type: mitochondria, Mitochondria
# [13] = Toxicity in C57BL/6 mouse model of streptozotocin-induced nonalcoholic steatohepatitis assessed as effect on plasma glucose level at 25 mg/kg/day, po formulated into HFD administered for 21 days measured post last dose by […]; assay type: organism-based; details: in vivo, 504 h
# How it was run: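 Nonfasting whole-blood glucose was read with a glucose meter at sacrifice (day 21) in STAM male mice dosed at 25 mg kg−1 d−1 via high-fat diet. Readings above 900 mg/dL were recorded as 900 mg/dL. n = 8; one-way ANOVA.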
# Mus musculus [14] = experiment: Anti-hepatosteatosis activity in C57BL/6 mouse model of streptozotocin-induced nonalcoholic steatohepatitis assessed as reduction in ballooning score at 25 mg/kg/day, po administered for 21 days formulated into HFD measured post-last dose by […] based histopathological analysis; assay type: functional, organism-based; how it was run: as §1
# [15] = Toxicity in C57BL/6 mouse model of streptozotocin-induced nonalcoholic steatohepatitis assessed as effect on body weight at 25 mg/kg/day, po formulated into HFD administered for 21 days measured during compound dosing; assay type: organism-based; details: in vivo, 504 h
# How it was run: (§5)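 STAM male mice received the compound premixed in high-fat diet for 21 days from 6 weeks of age, at 25 mg kg−1 d−1. Body weight was recorded, and livers were weighed after sacrifice at 9 weeks of age. n = 8 per group; Kruskal–Wallis test.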
# [16] = Toxicity in C57BL/6 mouse model of streptozotocin-induced nonalcoholic steatohepatitis assessed as effect on liver weight at 25 mg/kg/day, po formulated into HFD administered for 21 days measured during compound dosing; assay type: organism-based; details: in vivo, 504 h; how it was run: as §5
# [17] = Drug distribution in C57BL/6 mouse kidney at 10 mg/kg, po administered via gavage measured after 1 hr by LC/MS-MS analysis; assay type: ADME, organism-based; details: read-out: Drug uptake; how it was run: as §3
# [18] = Cmax in C57BL/6 mouse at 10 mg/kg, po administered via gavage by LC/MS-MS analysis; assay type: ADME, organism-based; design: dose 10 mg/kg, route oral; details: in vivo
# How it was run: (§6)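 Male C57BL/6 mice aged 9–12 weeks received a single 10 mg/kg oral gavage bolus. The vehicle was methylcellulose 90–91%, Tween 80 2–3% and DMSO 6–8% (v/v). Tail-tip blood was drawn into heparinized capillaries and spun at 2000g for 10 min. Plasma was extracted with acetonitrile:methanol (9:1) and quantified by LC–MS/MS against spiked plasma standards (1–100 ng). n = 3.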
# [19] = Half life in C57BL/6 mouse at 10 mg/kg, po administered via gavage by LC/MS-MS analysis; assay type: ADME, organism-based; details: in vivo; how it was run: as §6
# [20] = Solubility of compound in PBS at pH 7.4; assay type: physicochemical; details: buffer
# Mus musculus [21] = experiment: Anti-hepatosteatosis activity in C57BL/6 mouse model of streptozotocin-induced nonalcoholic steatohepatitis assessed as reduction in steatosis score at 25 mg/kg/day, po administered for 21 days formulated into HFD measured post-last dose by […] based histopathological analysis; assay type: functional, organism-based; how it was run: as §1
# [22] = Toxicity in C57BL/6 mouse model of streptozotocin-induced nonalcoholic steatohepatitis assessed as effect on body weight at 10 mg/kg/day, po formulated into HFD administered for 21 days measured during compound dosing; assay type: organism-based; details: in vivo, 504 h
# [23] = Toxicity in C57BL/6 mouse model of streptozotocin-induced nonalcoholic steatohepatitis assessed as decrease in food consumption per cage at 10 mg/kg/day, po formulated into HFD administered for 21 days measured during compound dosing relative to control; assay type: organism-based; design: scale not given: the % may be the effect or the level left; details: in vivo, 504 h
# [24] = Toxicity in C57BL/6 mouse model of streptozotocin-induced nonalcoholic steatohepatitis assessed as increase in plasma cholesterol level at 25 mg/kg/day, po formulated into HFD administered for 21 days measured post last dose by […] reagent based colorimetric method; assay type: organism-based; details: in vivo, 504 h; how it was run: as §2
# Mus musculus [25] = experiment: Anti-hepatosteatosis activity in C57BL/6 mouse model of streptozotocin-induced nonalcoholic steatohepatitis assessed as reduction in ALT level at 10 mg/kg/day, po administered for 21 days formulated into HFD measured post-last dose; assay type: functional, organism-based
# Mus musculus [26] = experiment: Anti-hepatosteatosis activity in C57BL/6 mouse model of streptozotocin-induced nonalcoholic steatohepatitis assessed as reduction in liver triglyceride level at 10 mg/kg/day, po administered for 21 days formulated into HFD measured post-last dose by triglyceride E test based assay; assay type: functional, organism-based
# [27] = Toxicity in C57BL/6 mouse model of streptozotocin-induced nonalcoholic steatohepatitis assessed as change in plasma AST level at 10 mg/kg/day, po formulated into HFD administered for 21 days measured post last dose; assay type: organism-based; details: in vivo, 504 h
# Mus musculus [28] = experiment: as §4, with “10” for “25”; assay type: functional
# [29] = Toxicity in C57BL/6 mouse model of streptozotocin-induced nonalcoholic steatohepatitis assessed as effect on liver weight at 10 mg/kg/day, po formulated into HFD administered for 21 days measured during compound dosing; assay type: organism-based; details: in vivo, 504 h
# Voltage-gated inwardly rectifying potassium channel KCNH2, sequence (Q12809 whole entry): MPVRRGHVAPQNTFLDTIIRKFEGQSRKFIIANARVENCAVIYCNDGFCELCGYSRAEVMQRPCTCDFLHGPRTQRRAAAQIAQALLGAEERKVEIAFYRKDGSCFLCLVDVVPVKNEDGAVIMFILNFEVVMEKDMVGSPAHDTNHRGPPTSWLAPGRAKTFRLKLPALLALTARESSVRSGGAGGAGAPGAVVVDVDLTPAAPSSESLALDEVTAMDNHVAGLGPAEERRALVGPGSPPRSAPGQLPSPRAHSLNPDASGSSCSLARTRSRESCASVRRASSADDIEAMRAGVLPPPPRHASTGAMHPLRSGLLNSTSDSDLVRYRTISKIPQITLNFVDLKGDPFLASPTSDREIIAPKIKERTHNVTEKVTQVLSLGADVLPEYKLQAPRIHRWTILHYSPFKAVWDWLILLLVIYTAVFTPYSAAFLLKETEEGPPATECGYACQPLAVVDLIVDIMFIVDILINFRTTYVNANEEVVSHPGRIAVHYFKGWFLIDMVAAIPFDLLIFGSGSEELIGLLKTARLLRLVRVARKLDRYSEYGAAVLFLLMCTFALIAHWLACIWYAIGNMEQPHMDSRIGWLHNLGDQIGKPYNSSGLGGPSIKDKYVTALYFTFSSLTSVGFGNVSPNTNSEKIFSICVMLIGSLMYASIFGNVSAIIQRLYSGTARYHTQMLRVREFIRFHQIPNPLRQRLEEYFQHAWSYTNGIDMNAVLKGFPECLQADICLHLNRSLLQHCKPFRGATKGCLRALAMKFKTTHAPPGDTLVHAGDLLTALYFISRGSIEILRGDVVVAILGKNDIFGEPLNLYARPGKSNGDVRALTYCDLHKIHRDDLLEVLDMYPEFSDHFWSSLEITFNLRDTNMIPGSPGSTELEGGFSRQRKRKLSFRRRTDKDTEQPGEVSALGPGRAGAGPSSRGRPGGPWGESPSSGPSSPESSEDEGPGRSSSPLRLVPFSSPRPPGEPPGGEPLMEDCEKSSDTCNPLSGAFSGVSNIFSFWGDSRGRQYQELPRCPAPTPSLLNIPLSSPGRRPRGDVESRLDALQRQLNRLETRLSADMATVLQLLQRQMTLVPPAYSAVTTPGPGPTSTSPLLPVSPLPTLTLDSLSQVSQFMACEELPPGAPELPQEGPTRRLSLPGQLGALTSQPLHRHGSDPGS
compound,measurement,setting,value
Oc1nc2nonc2nc1Nc1ccc(OC(F)(F)F)cc1,Activity,[1],Non-Toxic
same,inhibition (INH),[2],Not Active
same,Activity,[3],Non-Toxic
same,Activity,Mus musculus [4],Active
same,Activity,[5],Non-Toxic
same,Activity,[6],331 g
same,Activity,Mus musculus [7],Active
same,Activity,[8],Non-Toxic
same,concentration at 1 h,[9],15800 ng/g
same,Activity,Mus musculus [10],Active
same,Activity,Mus musculus [11],0.62%
same,EC50,[12],4.3 µM
same,Activity,[13],Non-Toxic
same,Activity,Mus musculus [14],Active
same,Activity,[15],Non-Toxic
same,Activity,[16],Non-Toxic
same,concentration at 1 h,[17],9200 ng/g
same,Cmax,[18],80.9 µM
same,half-life,[19],5.7 h
same,solubility,[20],> 500 µM
same,Activity,Mus musculus [21],Active
CCCc1nc2c(C)cc(-c3nc4ccccc4n3C)cc2n1Cc1ccc(-c2ccccc2C(=O)O)cc1,Activity,[22],Toxic
same,Activity,[23],9%
same,Activity,[24],Toxic
same,Activity,Mus musculus [25],Active
same,Activity,Mus musculus [26],Active
same,Activity,[27],Non-Toxic
same,Activity,Mus musculus [28],0.6%
same,Activity,[29],Toxic
